Drawing on ChEMBL document CHEMBL4513216, “Probing the Open Global Health Chemical Diversity Library for Multistage-Active Starting Points for Next-Generation Antimalarials” (ACS Infect Dis, 2020), this text covers cytotoxicity for 97 molecules.

SMILES strings stand for the structures.

This data set is described as follows: Toxicity liver stage against HepG2, at 10uM. The conditions noted are these: human, HepG2-A16-CD81EGFP cells; read-out: INHIBITION
The format is cell-based. On the set-up: test concentration 10 uM, cell line HepG2-A16-CD81EGFP. Put shortly:
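Uninfected HepG2-A16-CD81EGFP cells, 3 × 10^3 per well, 1536-well, plated on prespotted compound at 10 μM final, parasite-free screening media added to match infected plates; puromycin 10 μM positive, DMSO 0.5% negative; run in parallel with 48 h PbLuc assay at 37 °C, 5% CO2; viability by CellTiter-Glo luminescence, normalized to controls.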
Consider `CS(=O)(=O)c1ccc(O[C@H]2COCCN(Cc3ccncc3)C2)cc1`, for which the cytotoxicity at 10 µM is -5.33%. Then `CNC(=O)C(C)(C)N1CCC[C@H]1C(=O)NC1CC1`, with 4.82%; and `CC(C)c1noc([C@@H]2C[C@H](NS(=O)(=O)Cc3ccccc3)CN2C)n1`, with -2.1%. The same measure for `Cc1cc2c(C)cc(O)cc2c(=O)o1`: 5.73%; for `O=C(c1cccnc1SCc1ccccc1)N1CC[C@@H](O)C1`: -2.04%; for `CSCC[C@H](NC(=O)CCn1cc(C(C)=O)c2ccccc21)C(=O)O`: -3.91%. For `O=C(NC1CC1)c1cccc(Oc2ccc3nncn3n2)c1`, the cytotoxicity at 10 µM is -5.29%. In the case of `Cc1cc(Br)c2c(c1)C1(CC(=O)Nc3c1cnn3C(C)C)C(=O)N2` (configuration not stated), the cytotoxicity at 10 µM is -10.3%. The same measure for `CCNC(=O)N1CCC2(CC1)CCn1c(-c3ccccc3)cnc12`: -8.19%; for `O=C(CO)N1CC2(CCN(c3ccccc3)C2)C1`: 8.98%; for `CCN1CC2(CCN(C(=O)N(C)C)CC2)COc2ccccc2S1(=O)=O`: 6.55%. The same measure for `CN1CCN(C(=O)Cc2ccccn2)Cc2cccnc21`: -7.01%. Then `O=C1CC(c2ccc(C(=O)O)cc2)c2ncn(-c3cccnc3)c2N1` (configuration not stated), with -1.64%.

For the molecule `CC(C)n1ncc2c1NC(=O)CC21C(=O)Nc2c(Cl)cc(Cl)cc21` (configuration not stated), the cytotoxicity at 10 µM came out at 3.38%. Then `CCCN1C(=O)CC(N2CCN(c3ccc(F)cc3)CC2)C1=O` (configuration not stated), with -3.03%.

On to `CCOc1cccc(C(=O)Nc2ccn(CC)n2)c1`, for which the cytotoxicity at 10 µM was 8.19%. Turning to `CCc1cc(C(=O)N2CCCC(c3cc(=O)nc4n3CCC4)C2)no1` (configuration not stated), the cytotoxicity at 10 µM was -2.6%. Then `CCn1ncc(C(=O)NCCc2nc(-c3cccnc3)n[nH]2)c1C`, with 1.94%; and `O=C(O)[C@@H]1CCN(C(=O)c2cscn2)[C@@H]1c1ccc(F)cc1`, with 4.97%; and `O=C(Nc1ccccn1)C1CCN(C(=O)COc2ccccc2F)C1` (configuration not stated), with -24.6%.

With `CCc1nnc(Nc2cccc(C3CCCN(CC(C)(C)C)C3)n2)s1` (configuration not stated), the cytotoxicity at 10 µM was -33.9%.

Regarding `CN1CC(c2cc(O)nc(NCc3cccc(F)c3)n2)CC1=O` (configuration not stated), the cytotoxicity at 10 µM is 1.96%. The same measure for `CC(C)C1=NOC2(CCN(S(C)(=O)=O)CC2)C1`: 6.47%; for `CC(NC(=O)N1CCS(=O)(=O)CC1)c1ccc(F)cc1Cl` (configuration not stated): -1.28%. Then `CC(C)NC(=O)CCNC(=O)CCc1cc(Br)cs1`, with -3.16%.

For the molecule `CSc1ccsc1C(=O)NCCNC(=O)C1CC1`, the cytotoxicity at 10 µM amounted to 1.93%. Consider `CCCC(C)CS(=O)(=O)NCc1cccnc1N(C)C` (configuration not stated), for which the cytotoxicity at 10 µM worked out at 2.96%. Regarding `CCc1ncc(CN(C)C2CCN(c3sccc3C#N)C2=O)s1` (configuration not stated), the cytotoxicity at 10 µM was -0.876%. In the case of `CCSCc1csc(-c2ccc(S(C)(=O)=O)cc2)n1`, the cytotoxicity at 10 µM was determined as 8.21%. Then `CCc1[nH]ncc1C(=O)N1CCN(c2nccc(OC)n2)CC1`, with 0.296%; and `CNS(=O)(=O)c1ccc(CNC(=O)C2CCCN(C)C2)cc1` (configuration not stated), with -10.5%. Then `Cc1cc(NC(=O)NCCOc2ccc(Cl)cn2)no1`, with 9.08%. The same measure for `CCc1ncc(C(=O)N2CCOCC2CC(=O)c2ccccc2)s1` (configuration not stated): 2.58%; for `Cn1c(=O)ccn(CC(=O)NCC2Cc3ccccc3O2)c1=O` (configuration not stated): -0.387%.

Regarding `O=C(c1ccc(-n2cccc2)c(F)c1)N1CCCN2CCCC2C1` (configuration not stated), the cytotoxicity at 10 µM was -2.45%.

Consider `O=C(Nc1ccc2c(ccn2CCN2CCOCC2)c1)c1ccncc1`, for which the cytotoxicity at 10 µM is -2.9%. As to `CCC(C)(NCC(=O)OC)c1nc(C)cs1` (configuration not stated), the cytotoxicity at 10 µM was -3.94%. Then `O=C(Nc1cc(Cl)ccn1)c1nc(N2CCCC2)ncc1Cl`, with -9.26%. The same measure for `N#Cc1cc(NC(=O)c2cscn2)ccc1N1CCC(O)CC1`: 6.59%; for `CCn1nc2c(cc1=O)CN(CC(=O)Nc1cc(C)no1)CC2`: -5.22%; for `COCCN1CCC(NC(=O)C(C)C)CC1`: -2.45%. Then `O=S(=O)(c1ccc2c(c1)OCCO2)N1CCC(OCc2ccccn2)C1` (configuration not stated), with -1.18%. As to `CC(C)(C)C(=O)NCC(=O)NC1CC(c2cccc(Cl)c2)C1` (configuration not stated), the cytotoxicity at 10 µM was -1.72%. Then `CCOCC1CCN(C(=O)Nc2ccc3c(c2)CCCN3C)C1` (configuration not stated), with 10.1%; and `CSc1ccc(NCc2csc(C)n2)cc1F`, with -6.54%; and `CC(C(=O)N1CCc2ccccc21)N1CCc2cncnc2C1` (configuration not stated), with 0.693%.

Turning to `Cc1cccc(N(CCC#N)S(=O)(=O)CC2CCCCO2)c1` (configuration not stated), the cytotoxicity at 10 µM was determined as 6.48%. The same measure for `Cc1n[nH]cc1CNC(C(=O)N1CCOCC1)c1ccccc1` (configuration not stated): 7.57%; for `Cc1ccc(N2CCCC(N3CCC(N(C)C)CC3)C2=O)cc1` (configuration not stated): -5.16%; for `CCOc1ccc(CN2C(=O)CC3(CCCC3)C2=O)nc1`: -4.01%. Then `CCOCC(=O)N(C)c1ccc(F)c(Cl)c1`, with -3.99%; and `CCc1nsc(N2CCc3sccc3C2)n1`, with 1.56%; and `COCCCNC(=O)C1(NC(=O)c2ccc3[nH]ncc3c2)CCCC1`, with -1.62%. Turning to `O=S1(=O)CCC(N(CCc2ccc3c(c2)CCO3)C2CC2)C1` (configuration not stated), the cytotoxicity at 10 µM was -0.532%.

Turning to `O=C(NCCn1cccc1)c1c(O)cc(F)cc1F`, the cytotoxicity at 10 µM is -5.22%. Then `CCC(CC)c1cc(CNC(=O)N2CCCC(N(C)C)C2)on1` (configuration not stated), with 1.47%; and `CCc1nc(C2CCCN2Cc2nc(C3CC3)no2)no1` (configuration not stated), with -21.4%; and `O=C(Cc1ccc2c(c1)CCO2)N1CCCCC1Cn1cccn1` (configuration not stated), with -12.8%. `Cc1nc(C)n(CC2CN(CCc3ccncc3)CCO2)n1` (configuration not stated): the cytotoxicity at 10 µM is -14.7%.

For `O=C(CC1CN(Cc2ccccc2)CCO1)Nc1ccccc1F` (configuration not stated), the cytotoxicity at 10 µM is -2.05%. For the molecule `Cc1ccc(C(=O)N2C[C@H](OCC3CCOCC3)[C@H]3OCCC[C@H]32)o1`, the cytotoxicity at 10 µM is -0.714%. Take `Cc1cccc(OC2CCN(C(=O)CNC(=O)N(C)C)CC2)c1`: the cytotoxicity at 10 µM is -0.951%. Then `CO[C@H]1CNC[C@@H]1NC(=O)c1cc(C)nc2c(C)cc(C)cc12`, with 4.12%; and `COc1nc2c(cc1C(=O)N1CCCCC1c1ccccn1)CCC2` (configuration not stated), with -12.5%.

Take `CNc1nc(C)c(C(=O)N2CCCCC2CCc2ccc(O)cc2)s1` (configuration not stated): the cytotoxicity at 10 µM was 0.126%. For the molecule `Cc1cc(N2CCCC(O)CC2)n2nc(C)c(C)c2n1` (configuration not stated), the cytotoxicity at 10 µM is 7.46%. Then `CCCOC(=O)N1CCCn2nc(C(=O)Nc3ccccc3)cc2C1`, with 7.23%; and `Cn1cc(CNCC2(O)CCCN(Cc3ccc(F)c(F)c3)C2=O)cn1` (configuration not stated), with -14.5%; and `Cc1cncc(C(=O)N2CCC3(CC2)C(=O)Nc2ccccc23)c1`, with -137%. With `COc1ccc(N2CCN(C(=O)CCn3nnnc3C)CC2(C)C)cc1`, the cytotoxicity at 10 µM turned out to be 10.4%. Regarding `Cc1ccncc1C(=O)N1CCCC(C(=O)CCc2ccccc2)C1` (configuration not stated), the cytotoxicity at 10 µM came out at 18%. The same measure for `CCOCC(O)CN1CCN(C(=O)c2cc(C)ccc2OC)CC1` (configuration not stated): 5.35%; for `Cc1nn(C)c(Cl)c1C1CCCN1C(=O)CCNc1ncccn1` (configuration not stated): -7.42%; for `CCS(=O)(=O)N1CCN(C(=O)c2cnc3[nH]nc(C)c3c2)CC1`: -5.68%. Turning to `CC(C)(C)c1ncc(C(=O)NCCNS(C)(=O)=O)s1`, the cytotoxicity at 10 µM was -6.14%. As for `COc1ccc(NC(=O)C(C)n2cncn2)cn1` (configuration not stated), the cytotoxicity at 10 µM is -16.4%. Then `CC(C)c1ncc2c(n1)CN(Cc1cccc(C(N)=O)c1)CC2`, with -9.17%. Then `COC(=O)c1ccc(N2CCN(C(=O)c3ccco3)C(C)C2)cc1` (configuration not stated), with -8.15%.

As for `CCCc1noc(CCC(=O)N2CCCC2c2cccc(OC)c2)n1` (configuration not stated), the cytotoxicity at 10 µM was -9.71%. Take `c1ncn(CC2CCCN(Cc3nc(-c4ccoc4)no3)C2)n1` (configuration not stated): the cytotoxicity at 10 µM is -1.43%. Then `c1ccc2nc(N3CCOC(Cn4cccn4)C3)cnc2c1` (configuration not stated), with -9.86%; and `Cc1cnn(CC(C)NCc2ccc(OCc3nccn3C)cc2)c1` (configuration not stated), with -10.7%.

For the molecule `Cc1cnn(CCNCc2nnc(-c3ccc(F)cc3)o2)c1`, the cytotoxicity at 10 µM is -43.9%. Turning to `CC(NC(=O)Cn1ccc(=O)n(C)c1=O)c1cc(F)ccc1F` (configuration not stated), the cytotoxicity at 10 µM is -4.64%. Then `CC(C)c1noc(C(C)N2CCN(Cc3noc(C(C)(C)C)n3)CC2)n1` (configuration not stated), with -14.6%. Regarding `COc1ccc(C(=O)N(C)Cc2nnc3ccccn23)cc1`, the cytotoxicity at 10 µM was determined as 3.45%. Then `CCc1nc(CN2CCN(C(=O)c3cc(C)no3)CC2)cs1`, with -21.8%. For the molecule `CCN(Cc1nc2c(cnn2C)c(=O)[nH]1)c1cccc(F)c1`, the cytotoxicity at 10 µM was -0.746%.

In the case of `CCOCC1CC2(CCN(C(=O)c3ccc4ccccc4n3)CC2)CO1` (configuration not stated), the cytotoxicity at 10 µM amounted to 3.79%. Then `Cc1occc1C(=O)N1CCC2(CCN(Cc3cccs3)C2)CC1`, with -4.58%; and `Cc1ccccc1C(=O)N1CCC2(CCCN2CCN(C)C)CC1`, with 3.56%; and `CCc1cnc(N2CC[C@H]3[C@H]2CC(=O)N3c2cccnc2)nc1`, with -9.62%. The same measure for `CNC(=O)CN1CCCC12CCN(C(=O)c1ccccc1F)CC2`: 1.58%; for `O=C(NCC1CC1)[C@@H]1CC[C@@H]2[C@@H](CCN2Cc2ccco2)O1`: 4.62%.

As for `O=C(CC1CC1)N1CC[C@@H]2[C@H](CC1)N(Cc1cccnc1)CCS2(=O)=O`, the cytotoxicity at 10 µM turned out to be 5.96%. For the molecule `c1cnc(N2CCN(C3CCC[C@@H]4CN(CC5CC5)C[C@H]34)CC2)nc1` (some centres not stated), the cytotoxicity at 10 µM is 8.97%. The same measure for `CN1CCN(Cc2cccnc2)C2(CCN(C3CCOCC3)C2)C1=O` (configuration not stated): -5.87%.
